Measurements as given in ChEMBL document CHEMBL1144028, “Novel 2,3-dihydro-1,4-benzoxazines as potent and orally bioavailable inhibitors of tumor-driven angiogenesis” (J Med Chem, 2008).
In brackets after ≈: the same amount, converted by molar mass.

What was measured:
HUVEC [1] = assay: Inhibition of FGF-induced proliferation of HUVEC cells; format: functional, cell-based; details: Homo sapiens
Method in brief: (§1)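 Human umbilical vein endothelial cell proliferation driven by VEGF or by FGF; IC50 is the mean of two or more separate determinations, each in duplicate.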

HUVEC [2] = assay: Inhibition of VEGF-induced proliferation of HUVEC cells; format: functional, cell-based; details: Homo sapiens; method in brief: as §1
[3] = biological target: Hepatocyte growth factor receptor (Homo sapiens, UniProt P08581); assay: Inhibition of c-Met
Sequence of Hepatocyte growth factor receptor (P08581 whole entry): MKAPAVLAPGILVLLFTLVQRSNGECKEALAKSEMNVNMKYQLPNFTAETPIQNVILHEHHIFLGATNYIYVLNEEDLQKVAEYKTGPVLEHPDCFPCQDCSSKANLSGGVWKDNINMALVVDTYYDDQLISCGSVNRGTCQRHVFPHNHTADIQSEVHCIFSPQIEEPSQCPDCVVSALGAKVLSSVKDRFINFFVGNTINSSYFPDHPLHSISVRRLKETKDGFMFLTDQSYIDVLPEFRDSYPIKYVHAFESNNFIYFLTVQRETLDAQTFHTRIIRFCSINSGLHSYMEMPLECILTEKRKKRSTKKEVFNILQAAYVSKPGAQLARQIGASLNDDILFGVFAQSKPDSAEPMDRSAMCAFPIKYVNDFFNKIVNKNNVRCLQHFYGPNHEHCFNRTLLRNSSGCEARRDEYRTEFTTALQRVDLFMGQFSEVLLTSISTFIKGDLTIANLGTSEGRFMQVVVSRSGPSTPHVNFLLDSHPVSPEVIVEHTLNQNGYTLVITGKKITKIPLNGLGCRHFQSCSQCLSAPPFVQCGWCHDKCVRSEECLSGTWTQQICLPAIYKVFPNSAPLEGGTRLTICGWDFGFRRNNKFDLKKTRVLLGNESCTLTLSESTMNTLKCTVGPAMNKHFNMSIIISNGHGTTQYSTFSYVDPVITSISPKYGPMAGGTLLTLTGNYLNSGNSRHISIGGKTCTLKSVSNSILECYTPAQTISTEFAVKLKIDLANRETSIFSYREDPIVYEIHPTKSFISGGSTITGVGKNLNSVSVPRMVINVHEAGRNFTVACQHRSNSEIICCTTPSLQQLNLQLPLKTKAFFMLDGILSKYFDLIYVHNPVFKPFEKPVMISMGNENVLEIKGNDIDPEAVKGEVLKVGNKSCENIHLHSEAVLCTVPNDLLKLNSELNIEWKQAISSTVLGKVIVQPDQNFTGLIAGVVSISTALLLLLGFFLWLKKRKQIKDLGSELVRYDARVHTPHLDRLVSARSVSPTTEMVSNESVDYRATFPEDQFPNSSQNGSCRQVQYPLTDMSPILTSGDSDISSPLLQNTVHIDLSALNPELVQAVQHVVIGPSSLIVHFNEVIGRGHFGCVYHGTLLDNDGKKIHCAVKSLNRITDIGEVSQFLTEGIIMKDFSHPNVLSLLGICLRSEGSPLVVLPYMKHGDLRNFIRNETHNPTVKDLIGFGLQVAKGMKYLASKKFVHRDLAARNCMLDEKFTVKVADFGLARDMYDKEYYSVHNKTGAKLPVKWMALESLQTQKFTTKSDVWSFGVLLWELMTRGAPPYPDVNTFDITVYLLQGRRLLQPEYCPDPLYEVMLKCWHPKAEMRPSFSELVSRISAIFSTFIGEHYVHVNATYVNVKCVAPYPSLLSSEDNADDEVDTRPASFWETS

[4] = biological target: Vascular endothelial growth factor receptor 2 (Homo sapiens, UniProt P35968); assay: Inhibition of KDR by HTRF assay
Sequence of Vascular endothelial growth factor receptor 2 (P35968 whole entry): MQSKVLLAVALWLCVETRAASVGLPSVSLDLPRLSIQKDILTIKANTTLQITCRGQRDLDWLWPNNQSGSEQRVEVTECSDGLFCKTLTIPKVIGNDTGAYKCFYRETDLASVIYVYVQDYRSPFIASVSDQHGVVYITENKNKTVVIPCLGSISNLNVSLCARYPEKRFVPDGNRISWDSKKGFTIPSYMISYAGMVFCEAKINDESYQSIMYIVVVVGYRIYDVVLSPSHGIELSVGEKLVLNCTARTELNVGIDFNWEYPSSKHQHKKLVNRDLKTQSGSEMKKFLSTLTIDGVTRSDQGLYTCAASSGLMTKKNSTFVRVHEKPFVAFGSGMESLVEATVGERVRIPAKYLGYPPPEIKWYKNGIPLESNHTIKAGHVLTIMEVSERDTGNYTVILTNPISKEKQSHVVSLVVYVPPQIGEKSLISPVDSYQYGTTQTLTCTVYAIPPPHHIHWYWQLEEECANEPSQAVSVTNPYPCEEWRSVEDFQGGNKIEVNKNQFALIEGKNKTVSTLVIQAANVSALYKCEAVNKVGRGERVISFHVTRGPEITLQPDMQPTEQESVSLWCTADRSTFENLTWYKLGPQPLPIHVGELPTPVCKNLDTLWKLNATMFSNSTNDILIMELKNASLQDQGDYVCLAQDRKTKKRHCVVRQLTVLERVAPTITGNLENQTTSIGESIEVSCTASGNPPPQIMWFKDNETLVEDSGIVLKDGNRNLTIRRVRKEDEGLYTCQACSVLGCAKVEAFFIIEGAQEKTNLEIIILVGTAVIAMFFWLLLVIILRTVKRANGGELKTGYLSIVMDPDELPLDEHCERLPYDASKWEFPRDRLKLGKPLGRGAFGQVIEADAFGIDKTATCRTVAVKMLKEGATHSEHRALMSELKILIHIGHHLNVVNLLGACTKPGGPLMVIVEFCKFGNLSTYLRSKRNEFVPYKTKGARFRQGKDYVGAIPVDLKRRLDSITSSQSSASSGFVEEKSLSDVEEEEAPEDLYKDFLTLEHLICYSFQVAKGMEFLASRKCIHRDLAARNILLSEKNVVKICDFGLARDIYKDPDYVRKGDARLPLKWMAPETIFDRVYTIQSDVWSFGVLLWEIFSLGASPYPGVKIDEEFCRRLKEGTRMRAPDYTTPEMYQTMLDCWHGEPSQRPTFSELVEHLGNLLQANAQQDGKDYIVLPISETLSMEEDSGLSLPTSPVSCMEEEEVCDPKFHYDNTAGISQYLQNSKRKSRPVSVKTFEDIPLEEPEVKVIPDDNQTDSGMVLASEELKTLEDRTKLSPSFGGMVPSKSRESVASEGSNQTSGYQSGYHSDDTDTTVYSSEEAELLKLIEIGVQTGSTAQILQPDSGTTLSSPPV
Method in brief: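 KDR read by homogeneous time-resolved fluorescence with a biotinylated gastrin substrate. IC50 is the mean of two or more separate determinations, each in duplicate.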

Angiopoietin-1 receptor = Angiopoietin-1 receptor (Homo sapiens, UniProt Q02763); assay: Inhibition of Tie2
Sequence of Angiopoietin-1 receptor (Q02763 whole entry): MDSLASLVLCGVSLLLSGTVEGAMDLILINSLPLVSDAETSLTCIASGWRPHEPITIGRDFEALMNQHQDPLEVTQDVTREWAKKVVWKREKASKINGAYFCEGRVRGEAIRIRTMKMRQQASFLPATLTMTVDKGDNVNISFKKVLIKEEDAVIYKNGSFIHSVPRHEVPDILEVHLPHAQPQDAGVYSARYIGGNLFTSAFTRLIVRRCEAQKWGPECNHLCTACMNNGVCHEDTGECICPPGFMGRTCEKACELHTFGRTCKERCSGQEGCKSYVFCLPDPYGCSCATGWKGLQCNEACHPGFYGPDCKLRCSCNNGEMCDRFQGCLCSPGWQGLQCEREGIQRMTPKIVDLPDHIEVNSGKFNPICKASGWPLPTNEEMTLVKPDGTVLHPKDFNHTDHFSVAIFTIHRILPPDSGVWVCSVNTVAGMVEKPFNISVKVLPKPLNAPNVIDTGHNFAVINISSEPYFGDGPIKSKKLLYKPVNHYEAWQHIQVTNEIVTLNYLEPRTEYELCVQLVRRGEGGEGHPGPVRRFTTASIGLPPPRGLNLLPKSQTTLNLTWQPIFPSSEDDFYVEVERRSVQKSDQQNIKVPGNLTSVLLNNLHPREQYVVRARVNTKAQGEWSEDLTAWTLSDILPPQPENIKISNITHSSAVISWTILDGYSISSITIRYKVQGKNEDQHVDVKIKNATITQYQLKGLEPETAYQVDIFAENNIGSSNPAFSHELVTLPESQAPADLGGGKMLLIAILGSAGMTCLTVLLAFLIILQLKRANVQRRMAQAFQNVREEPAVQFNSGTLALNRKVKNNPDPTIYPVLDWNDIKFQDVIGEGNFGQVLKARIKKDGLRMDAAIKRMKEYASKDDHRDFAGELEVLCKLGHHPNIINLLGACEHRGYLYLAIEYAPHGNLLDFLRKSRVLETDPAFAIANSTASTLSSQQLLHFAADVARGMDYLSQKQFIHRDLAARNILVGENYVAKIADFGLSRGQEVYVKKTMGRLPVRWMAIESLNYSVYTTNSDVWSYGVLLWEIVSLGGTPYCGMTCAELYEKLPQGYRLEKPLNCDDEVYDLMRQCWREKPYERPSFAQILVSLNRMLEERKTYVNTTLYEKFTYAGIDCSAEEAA

[5] = biological target: Tyrosine-protein kinase Lck (Homo sapiens, UniProt P06239); assay: Inhibition of Lck
Sequence of Tyrosine-protein kinase Lck (P06239 whole entry): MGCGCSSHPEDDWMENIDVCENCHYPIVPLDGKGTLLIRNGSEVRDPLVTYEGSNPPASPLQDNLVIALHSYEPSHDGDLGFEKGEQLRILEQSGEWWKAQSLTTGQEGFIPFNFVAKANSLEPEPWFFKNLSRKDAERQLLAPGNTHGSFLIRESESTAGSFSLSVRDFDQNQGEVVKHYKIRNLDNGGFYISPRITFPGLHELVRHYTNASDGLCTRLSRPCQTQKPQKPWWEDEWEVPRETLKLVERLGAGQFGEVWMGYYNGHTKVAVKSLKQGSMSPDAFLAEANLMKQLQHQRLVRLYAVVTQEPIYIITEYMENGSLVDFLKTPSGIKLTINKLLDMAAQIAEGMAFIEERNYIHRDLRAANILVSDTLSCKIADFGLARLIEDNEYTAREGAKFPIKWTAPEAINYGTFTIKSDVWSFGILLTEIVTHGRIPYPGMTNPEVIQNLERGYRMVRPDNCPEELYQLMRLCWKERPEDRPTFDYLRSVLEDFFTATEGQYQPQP

[6] = Solubility in 0.01 N HCl; format: physicochemical
Method in brief: (§2)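 Equilibrium solubility measured in 0.01 N HCl, PBS (pH 7), and simulated intestinal fluid.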

[7] = Solubility in simulated intestinal fluid; format: physicochemical; method in brief: as §2
[8] = Solubility in PBS at pH 7; format: physicochemical; method in brief: as §2
[9] = Volume of distribution at steady state in Sprague-Dawley rat at 0.5 mg/kg, iv; format: ADME, organism-based; set-up: dose 0.5 mg/kg, route intravenous; details: in vivo, read-out: Vdss
Method in brief: (§3)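 Male Sprague Dawley rats; single dose, 0.5 mg/kg iv or 2 mg/kg po; mean pharmacokinetic parameters reported.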

[10] = Clearance in Sprague-Dawley rat at 0.5 mg/kg, iv; format: ADME, organism-based; set-up: dose 0.5 mg/kg, route intravenous; details: in vivo; method in brief: as §3
[11] = Half life in Sprague-Dawley rat at 0.5 mg/kg, iv; format: ADME, organism-based; set-up: dose 0.5 mg/kg, route intravenous; details: in vivo; method in brief: as §3
[12] = Metabolic stability in rat liver microsomes; format: ADME, Microsome; details: read-out: Stability
Method in brief: (§4)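 In vitro stability on incubation with human or rat liver microsomal preparations.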

[13] = Metabolic stability in human liver microsomes; format: ADME, Microsome; details: read-out: Stability; method in brief: as §4
[14] = AUC (0 to infinity) in Sprague-Dawley rat at 2 mg/kg, po; format: ADME, organism-based; set-up: time infinity, dose 2 mg/kg, route oral; details: plasma; method in brief: as §3
[15] = Cmax in Sprague-Dawley rat at 2 mg/kg, po; format: ADME, organism-based; set-up: dose 2 mg/kg, route oral; details: in vivo; method in brief: as §3
[16] = Cmax in VEGF-soaked disk implanted Sprague-Dawley rat at […]; format: ADME, organism-based; set-up: dose 0.16 mg/kg; details: in vivo, read-out: ED50
[17] = Oral bioavailability in Sprague-Dawley rat at 2 mg/kg, po; format: ADME, organism-based; details: in vivo; method in brief: as §3
[18] = AUC in VEGF-soaked disk implanted Sprague-Dawley rat at […]; format: ADME, organism-based; set-up: dose 0.16 mg/kg; details: plasma, read-out: ED50
[19] = Tmax in Sprague-Dawley rat at 2 mg/kg, po; format: ADME, organism-based; set-up: dose 2 mg/kg, route oral; details: in vivo; method in brief: as §3
[20] = 0.01 N HCl, read-out: Solubility
[21] = simulated intestinal fluid, read-out: Solubility

SMILES	IC50 [3] [µM]	IC50 [4] [µM]	IC50 (Angiopoietin-1 receptor) [µM]	IC50 [5] [µM]	solubility [6, 20] [µg/mL]	solubility [7, 21] [µg/mL]	solubility [8] [µg/mL]	IC50 (HUVEC [1]) [µM]	IC50 (HUVEC [2]) [µM]	other results
COc1cc2nccc(Oc3ccc4c(c3)OCCN4C(=O)Nc3cccc(C)c3)c2cc1OC	0.35	–	–	–	–	–	–	0.19	0.0006	–
COc1cc2nccc(Oc3ccc4c(c3)OCCN4C(=O)N[C@@H](C)c3ccccc3)c2cc1OC	0.46	0.001	0.26	0.018	–	–	–	0.3	0.003	Vd [9]: 1.4 L/kg; clearance [10]: 16.3 mL/min/kg; half-life [11]: 2.3 h; microsomal CLint [12]: 188 µL/min/mg; microsomal CLint [13]: 543 µL/min/mg
COc1cc2nccc(Oc3ccc4c(c3)OCCN4C(=O)NC(C)C)c2cc1OC	1.2	0.04	> 4	1	> 200	14 (≈ 33.1 µM)	3 (≈ 7.08 µM)	1.1	0.052	–
COc1cc2nccc(Oc3ccc4c(c3)OCCN4C(=O)Nc3ccc(Cl)cc3)c2cc1OC	–	–	–	–	–	–	–	–	–	AUC(0-inf) [14]: 7900 ng·h/mL; Vd [9]: 1.8 L/kg; solubility ([6]; buffer): 28 µg/mL (≈ 56.9 µM); Cmax [15]: 810 ng/mL; clearance [10]: 4 mL/min/kg; Cmax [16]: 180 nM; bioavailability [17]: 95%; half-life [11]: 6.4 h; microsomal CLint [12]: 44 µL/min/mg; AUC [18]: 2.8 µM·h; solubility ([7]; simulated gi fluid): 33 µg/mL (≈ 67.1 µM); Tmax [19]: 3.3 h; microsomal CLint [13]: < 14 µL/min/mg
COc1cc2nccc(Oc3ccc4c(c3)OCCN4C(=O)Nc3ccccc3Cl)c2cc1OC	0.29	0.019	2.2	2.2	–	–	–	0.23	0.073	–
CNC(=O)c1cccc2cc(Oc3ccnc4cc(OC)c(OC)cc34)ccc12	–	–	–	–	> 200	3 (≈ 7.72 µM)	1.4 (≈ 3.6 µM)	–	–	–
O=C(Nc1ccc(Cl)cc1)N1CCOc2cc(Oc3ncnc4[nH]ccc34)ccc21	> 4	0.077	> 4	> 4	–	–	–	> 1	0.23	–
COc1cc2nccc(Oc3ccc4c(c3)OCCN4C(=O)Nc3ccc(C)cc3)c2cc1C(N)=O	0.26	0.0005	0.43	0.019	–	–	–	0.3	0.001	AUC(0-inf) [14]: 650 ng·h/mL; Vd [9]: 1.4 L/kg; Cmax [15]: 160 ng/mL; clearance [10]: 14.3 mL/min/kg; bioavailability [17]: 28%; half-life [11]: 1.6 h; microsomal CLint [12]: 96 µL/min/mg; Tmax [19]: 2.3 h; microsomal CLint [13]: 62 µL/min/mg
CNC(=O)c1cc(Oc2ccc3c(c2)OCCN3C(=O)Nc2ccc(Cl)cc2)ccn1	> 4	0.095	> 4	> 4	–	–	–	> 1	> 1	–
Cc1ccc(NC(=O)N2CCOc3cc(Oc4ncnc5[nH]ccc45)ccc32)cc1	> 4	0.026	> 4	> 4	–	–	–	> 1	0.23	–
CNC(=O)N1CCOc2cc(Oc3ccnc4cc(OC)c(OC)cc34)ccc21	> 4	0.04	> 4	2.4	> 200	130 (≈ 329 µM)	46 (≈ 116 µM)	0.37	0.1	–
COc1cc2nccc(Oc3ccc4c(c3)OCCN4C(=O)Nc3cccc(Cl)c3)c2cc1OC	0.23	0.001	0.009	0.004	120 (≈ 244 µM)	28 (≈ 56.9 µM)	< 1	0.22	0.0004	–
COc1cc2nccc(Oc3ccc4c(c3)OCCN4C(N)=O)c2cc1OC	> 4	0.058	> 4	> 4	–	–	–	1.1	0.28	–
COc1cc2nccc(Oc3ccc4c(c3)OCCN4C(=O)N[C@H](C)c3ccccc3)c2cc1OC	0.21	0.04	> 4	0.078	–	–	–	1.1	0.25	–
COc1cc2nccc(Oc3ccc4c(c3)OCCN4C(=O)Nc3ccccc3)c2cc1OC	0.65	0.001	0.386	0.188	–	–	–	0.34	0.0006	Vd [9]: 2.1 L/kg; clearance [10]: 30 mL/min/kg; half-life [11]: 1.2 h; microsomal CLint [12]: 122 µL/min/mg; microsomal CLint [13]: 62 µL/min/mg

Continued, in another order:

IC50 [3] [µM]	IC50 [4] [µM]	IC50 (Angiopoietin-1 receptor) [µM]	IC50 [5] [µM]	solubility [6, 20] [µg/mL]	solubility [7, 21] [µg/mL]	solubility [8] [µg/mL]	SMILES	IC50 (HUVEC [1]) [µM]	IC50 (HUVEC [2]) [µM]	other results
0.41	0.001	1.6	0.027	–	–	–	COc1cc2nccc(Oc3ccc4c(c3)OCCN4C(=O)Nc3ccccc3C)c2cc1OC	0.91	0.045	–
–	–	–	–	9.5 (≈ 19.6 µM)	36 (≈ 74.2 µM)	< 1	COc1cc2nccc(Oc3ccc4c(C(=O)Nc5cccc(Cl)c5)cccc4c3)c2cc1OC	–	–	–
0.5	0.026	1.5	0.15	–	–	–	COc1cc2nccc(Oc3ccc4c(c3)OCCN4C(=O)NCc3ccc(C)cc3)c2cc1OC	1.1	0.36	–
> 4	0.062	> 4	> 4	–	–	–	CNC(=O)c1cc(Oc2ccc3c(c2)OCCN3C(=O)Nc2ccc(C)cc2)ccn1	> 1	> 1	–
1.1	0.003	1.5	0.09	> 200	41 (≈ 86.2 µM)	3.3 (≈ 6.94 µM)	COc1cc2nccc(Oc3ccc4c(c3)OCCN4C(=O)Nc3ccc(F)cc3)c2cc1OC	0.3	0.002	AUC(0-inf) [14]: 2600 ng·h/mL; Vd [9]: 2.1 L/kg; Cmax [15]: 410 ng/mL; clearance [10]: 13.7 mL/min/kg; bioavailability [17]: 81%; half-life [11]: 3 h; microsomal CLint [12]: 74 µL/min/mg; Tmax [19]: 2.7 h; microsomal CLint [13]: 17 µL/min/mg
1.6	0.053	> 4	0.5	–	–	–	COc1cc2nccc(Oc3ccc4c(c3)OCCN4C(=O)NCc3ccccc3)c2cc1OC	> 1.1	0.237	–
1.4	0.001	> 4	1.5	–	–	–	CCNC(=O)N1CCOc2cc(Oc3ccnc4cc(OC)c(OC)cc34)ccc21	0.78	0.023	–
–	–	–	–	> 200	5.6 (≈ 13.4 µM)	< 1	COc1cc2nccc(Oc3ccc4c(C(=O)NC(C)C)cccc4c3)c2cc1OC	–	–	–
0.16	0.0006	0.29	0.021	–	–	–	COc1cc2nccc(Oc3ccc4c(c3)OCCN4C(=O)Nc3ccc(Cl)cc3)c2cc1C(N)=O	0.29	0.001	AUC(0-inf) [14]: 4500 ng·h/mL; Vd [9]: 0.5 L/kg; Cmax [15]: 820 ng/mL; clearance [10]: 3.17 mL/min/kg; bioavailability [17]: 46%; half-life [11]: 2.6 h; microsomal CLint [12]: 25 µL/min/mg; Tmax [19]: 2.3 h; microsomal CLint [13]: 48 µL/min/mg
–	–	–	–	67 (≈ 143 µM)	1.3 (≈ 2.77 µM)	< 1	COc1cc2nccc(Oc3ccc4c(C(=O)Nc5ccc(F)cc5)cccc4c3)c2cc1OC	–	–	–
–	–	–	–	> 200	9.4 (≈ 20.2 µM)	< 1	COc1cc2nccc(Oc3ccc4c(C(=O)Nc5ccc(C)cc5)cccc4c3)c2cc1OC	–	–	–
0.37	0.0002	1	0.063	> 200	22 (≈ 46.7 µM)	< 1	COc1cc2nccc(Oc3ccc4c(c3)OCCN4C(=O)Nc3ccc(C)cc3)c2cc1OC	0.28	0.003	AUC(0-inf) [14]: 1300 ng·h/mL; Vd [9]: 2.8 L/kg; Cmax [15]: 300 ng/mL; clearance [10]: 12 mL/min/kg; bioavailability [17]: 47%; half-life [11]: 4.4 h; microsomal CLint [12]: 104 µL/min/mg; Tmax [19]: 1 h; microsomal CLint [13]: 31 µL/min/mg
–	–	–	–	–	1.4 (≈ 2.89 µM)	< 1	COc1cc2nccc(Oc3ccc4c(C(=O)Nc5ccc(Cl)cc5)cccc4c3)c2cc1OC	–	0.008	–
